Assay outcomes from PubChem BioAssay.
Shown are actives, neighbours in structure and some others; about 2.3% of the full set was active somewhere.
TRPC4 block = inhibitors of mouse TRPC4 channel, primary screen, Fluo4 calcium, HEK293 TRPC4beta/mu-opioid cells. B-score at 10 µM. DAMGO-evoked Fluo4 calcium flux; hits give low values. hit rate 0.39% among 300,000;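 active = B-score over 3 SD under the library average, no early fluorescence shift, positive overall ratio signal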
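Assay system: HEK293 cells with stable TRPC4beta plus mu-opioid receptor expression; Probe or stimulus: DAMGO in two steps, submaximal then maximal; Dosing: single-point compound dosing; Measured by: Fluo4 calcium-dye fluorescence, kinetic read; Read-out basis: B score from integrated Fluo4 fluorescence ratio.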
TRPC4 potent = positive allosteric modulators of TRPC4, primary screen, cell-based, mouse TRPC4beta, HEK293 mu-opioid, Fluo-4 calcium; Short transient receptor potential channel 4 (Mus musculus), Q9QUQ5; hit rate 0.42% among 310,000; B-score at 10 µM; AID 2227, 2009; DAMGO EC20, Fluo-4 Ca2+ flux; hits give high values;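 active = B-score of calcium response area above 5 SD of library B-scores, with initial fluorescence ratio within 5 SD of library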
TRPC6 inhibitor = mouse TRPC6 channel inhibitors, primary screen, cell-based, HEK293, membrane potential dye | ACh-evoked depolarization; hits give low values | B-score at 10 µM | hit rate 1.1% among 310,000 | AID 2553, 2010;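 active = B-score under library mean minus 3 SD, initial fluorescence not abnormally high, positive integrated signal ratio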;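 note: B-score derived from integrated fluorescence ratio over the kinetic read; more negative B-score means stronger inhibition of depolarization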
TRPC6 act = mouse TRPC6 channel activators, primary screen, cell-based, HEK293, membrane potential dye; Short transient receptor potential channel 6 (Mus musculus), Q61143; HEK293-TRPC6 membrane potential dye fluorescence; hits give high values; B-score at 10 µM; hit rate 0.13% among 310,000; AID 2550, 2010;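 active = B-score of the integrated fluorescence ratio above library mean plus 3 SD, and starting fluorescence ratio within library mean plus 5 SD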;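 note: higher score means more depolarization so channel activation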
TRPC4 agonist = activators of mouse TRPC4 channel, primary screen, Fluo4 calcium, HEK293 TRPC4beta/mu-opioid cells; Short transient receptor potential channel 4 (Mus musculus), Q9QUQ5; Fluo4 calcium fluorescence; hits give high values; B-score at 10 µM; hit rate 0.49% among 310,000; AID 2237, 2010;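 active = B-score above 5 SD of library B-scores, and initial fluorescence ratio not above library mean plus 5 SD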;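 note: positive B-score marks a calcium rise read as TRPC4 activation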
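Material: HEK293 stable line with TRPC4beta plus mu-opioid receptor; technique: Fluo4 calcium-sensitive dye fluorescence, kinetic, 1 Hz baseline; timing: Fluo4 dye loading 45 min at room temperature, 110 s recording; controls: assay buffer as low control, maximal DAMGO as high control; read-out: integrated baseline-normalised fluorescence ratio, converted to per-well B score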
Hits are given with their value.

COc1cccc(CN(C(=O)COc2ccc(Cl)cc2)C2CCS(=O)(=O)C2)c1 (stereo not given) was read as TRPC4 block inactive, TRPC4 potent inactive, TRPC6 inhibitor inactive, TRPC6 act inactive and TRPC4 agonist inactive.
Screening COc1ccc(NCc2nnc(SCC(=O)Nc3ccccc3)n2C)cc1 returned TRPC4 block inactive, TRPC4 potent inactive, TRPC6 inhibitor inactive, TRPC6 act inactive and TRPC4 agonist inactive.
Screening CC(=O)n1c2c(c3ccccc31)OC(N)=C(C#N)C2c1ccc(C(C)C)cc1 (stereo not given) returned TRPC4 block inactive, TRPC4 potent 12, TRPC6 inhibitor inactive, TRPC6 act inactive and TRPC4 agonist inactive.
`COc1cc(NC(=S)NCCc2ccccc2)c(OC)cc1NC(=O)CC(C)C` gave TRPC4 block -6, TRPC4 potent inactive, TRPC6 inhibitor inactive, TRPC6 act inactive and TRPC4 agonist inactive.
For COc1ccc(C(=O)Nc2nnc(S(=O)(=O)N(C)Cc3ccc(F)cc3)s2)cc1OC the results were TRPC4 block inactive, TRPC4 potent inactive, TRPC6 inhibitor inactive, TRPC6 act inactive and TRPC4 agonist inactive.
Screening O=C(NC(C(=O)N/N=C/c1cccnc1)c1n[nH]c(=O)c2ccccc12)c1ccccc1 (stereo not given) returned TRPC4 block inactive, TRPC4 potent inactive, TRPC6 inhibitor inactive, TRPC6 act inactive and TRPC4 agonist 53.
`CN1CCCC(OC(=O)c2cccc(Br)c2)C1` (stereo not given) gave TRPC4 block inactive, TRPC4 potent inactive, TRPC6 inhibitor inactive, TRPC6 act inactive and TRPC4 agonist 58.
Screening Cc1ccc(SCCN)cc1C returned TRPC4 block inactive, TRPC4 potent inactive, TRPC6 inhibitor inactive, TRPC6 act inactive and TRPC4 agonist 83.
`O=c1oc2ccc3ccccc3c2cc1-c1nnc(-c2ccccc2)o1` gave TRPC4 block -6, TRPC4 potent inactive, TRPC6 inhibitor inactive, TRPC6 act inactive and TRPC4 agonist inactive.
CC(C)CCn1c(O)c(N=NC(=O)c2ccco2)c2ccccc21 was read as TRPC4 block inactive, TRPC4 potent inactive, TRPC6 inhibitor inactive, TRPC6 act inactive and TRPC4 agonist inactive.
For COc1ccc(Nc2ccc(N3C(=O)CCCC3=O)cc2[N+](=O)[O-])c(OC)c1 the results were TRPC4 block inactive, TRPC4 potent inactive, TRPC6 inhibitor inactive, TRPC6 act inactive and TRPC4 agonist inactive.
COc1ccc(N2CCN(C(=O)CCCn3c(=O)[nH]c4cc(Cl)ccc4c3=O)CC2)cc1 was read as TRPC4 block -6, TRPC4 potent inactive, TRPC6 inhibitor inactive, TRPC6 act inactive and TRPC4 agonist inactive.
`COCCNC(=O)CSC1=N/C(=C/c2ccc(Cl)c(Cl)c2)C(=O)N1c1ccccc1F` gave TRPC4 block inactive, TRPC4 potent inactive, TRPC6 inhibitor inactive, TRPC6 act inactive and TRPC4 agonist inactive.
For O=C1CN(C(=O)CSc2nc(-c3ccc(Cl)cc3)cs2)c2ccccc2N1 the results were TRPC4 block inactive, TRPC4 potent inactive, TRPC6 inhibitor inactive, TRPC6 act inactive and TRPC4 agonist inactive.
`N#CCCn1cc(CNCc2ccccc2)c(-c2cccc([N+](=O)[O-])c2)n1` gave TRPC4 block -6, TRPC4 potent inactive, TRPC6 inhibitor inactive, TRPC6 act inactive and TRPC4 agonist inactive.
For CCOc1ccc(N/C(N)=N/c2nc(C)cc(C)n2)cc1 the results were TRPC4 block inactive, TRPC4 potent inactive, TRPC6 inhibitor inactive, TRPC6 act inactive and TRPC4 agonist inactive.
For CCN1CC2=C(OC(N)=C(C#N)C2c2ccccc2)/C(=C\c2ccccc2)C1 (stereo not given) the results were TRPC4 block inactive, TRPC4 potent inactive, TRPC6 inhibitor inactive, TRPC6 act inactive and TRPC4 agonist inactive.
`Fc1ccc(-[n+]2nc(Nc3ccccc3)sc2-c2c(Cl)cccc2Cl)cc1` gave TRPC4 block inactive, TRPC4 potent inactive, TRPC6 inhibitor inactive, TRPC6 act inactive and TRPC4 agonist 55.
CC(NC(=O)CC1CCCCC1)c1ccccc1 (stereo not given) was read as TRPC4 block inactive, TRPC4 potent inactive, TRPC6 inhibitor inactive, TRPC6 act inactive and TRPC4 agonist inactive.
For COc1ccc(/C=C/C(=O)Oc2cc(O)cc(O)c2)cc1 the results were TRPC4 block -7, TRPC4 potent inactive, TRPC6 inhibitor inactive, TRPC6 act inactive and TRPC4 agonist inactive.
For c1ccc(-c2nc(NCc3ccco3)c3ccccc3n2)nc1 the results were TRPC4 block -6, TRPC4 potent inactive, TRPC6 inhibitor inactive, TRPC6 act inactive and TRPC4 agonist inactive.
For O=C(c1ccncc1)N1c2ccccc2Sc2ccccc21 the results were TRPC4 block inactive, TRPC4 potent 26, TRPC6 inhibitor inactive, TRPC6 act inactive and TRPC4 agonist inactive.
`O=C(COc1ccccc1[N+](=O)[O-])N(Cc1cccc(Br)c1)C1CCS(=O)(=O)C1` (stereo not given) gave TRPC4 block inactive, TRPC4 potent inactive, TRPC6 inhibitor inactive, TRPC6 act inactive and TRPC4 agonist inactive.
`O=C(COc1ccccc1)NNC(=S)NC(=O)c1ccccc1` gave TRPC4 block inactive, TRPC4 potent inactive, TRPC6 inhibitor inactive, TRPC6 act inactive and TRPC4 agonist 46.
`Cc1ccc(/C=C/C(=O)NC2CCCCCCC2)o1` gave TRPC4 block inactive, TRPC4 potent 27, TRPC6 inhibitor inactive, TRPC6 act inactive and TRPC4 agonist inactive.
`CCCCCCc1c(O)nc(SCCN(C)C)[nH]c1=O` gave TRPC4 block inactive, TRPC4 potent inactive, TRPC6 inhibitor inactive, TRPC6 act inactive and TRPC4 agonist 65.
For CCOC(=O)C1CCN(C(=O)c2sc3ncnc(N4CCC(C)CC4)c3c2C)CC1 the results were TRPC4 block inactive, TRPC4 potent inactive, TRPC6 inhibitor inactive, TRPC6 act inactive and TRPC4 agonist inactive.
`Cc1nc(C(C)N(C)Cc2nc(-c3ccc4c(c3)OCO4)no2)c(C)s1` (stereo not given) gave TRPC4 block inactive, TRPC4 potent inactive, TRPC6 inhibitor inactive, TRPC6 act inactive and TRPC4 agonist inactive.
O=C(c1ccc(F)c(F)c1)N1CCCc2ccccc21 was read as TRPC4 block inactive, TRPC4 potent inactive, TRPC6 inhibitor inactive, TRPC6 act inactive and TRPC4 agonist inactive.
`COc1cc(OC)cc(C(=O)NCCCN2CCN(CCCNC(=O)c3cc(OC)cc(OC)c3)CC2)c1` gave TRPC4 block inactive, TRPC4 potent inactive, TRPC6 inhibitor inactive, TRPC6 act inactive and TRPC4 agonist 119.
